Results from paper PMC6231235 (Science translational medicine, 2017).

Tested on: human FXa
Assay: In vitro neutralization of anti-FXa activity by protamine
Assay type: biochemical
Settings: sample at 25 x IC50, protamine 0 to 90 μg/ml
Summary of the method: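 Human plasma is combined with a fixed test-compound stock set per construct and protamine chloride in PBS (0 to 90 μg/ml solutions), then held 5 min at room temperature. The mixture then goes into the chromogenic anti-FXa assay: human FXa for 4 min at room temperature, S-2765 substrate, and A405 read continuously for 5 min.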

CO[C@H]1O[C@H](COS(=O)(=O)O)[C@@H](O[C@@H]2O[C@@H](C(=O)O)[C@@H](O[C@H]3O[C@H](COS(=O)(=O)O)[C@@H](O[C@@H]4O[C@H](C(=O)O)[C@@H](O[C@H]5O[C@H](COS(=O)(=O)O)[C@@H](O)[C@H](O)[C@H]5NS(=O)(=O)O)[C@H](O)[C@H]4O)[C@H](OS(=O)(=O)O)[C@H]3NS(=O)(=O)O)[C@H](O)[C@H]2OS(=O)(=O)O)[C@H](O)[C@H]1NS(=O)(=O)O [Fondaparinux]
neutralization of anti-FXa activity by protamine in vitro: completely insensitive
